Experimental data: ChEMBL document CHEMBL5715947 (Blood Cancer J, 2011)
Active and inactive are the calls of the source. The rule behind the calls is not given here.

Columns and labels:
[1] = test system: MOLM-13; test: Induction of cell cycle arrest in human MOLM-13 cells harboring FLT3-ITD mutant assessed increase in cell accumulation at G1 phase after 24 hrs by Propidium iodide staining based flow cytometric analysis; format: functional
How it was run: (§1)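 Cells then fixed in ice-cold 70% ethanol, stained with 20 ng/ml propidium iodide, and cell-cycle phases measured by flow cytometry.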

[2] = test system: MV4-11; test: Induction of apoptosis in human MV4-11 cells harboring FLT3-ITD mutant assessed late apoptotic cells at 0.03 uM after 48 hrs by AnnexinV-FITC/Propidium iodide staining based flow cytometric analysis (reference value: 1.56 %); format: functional
[3] = test system: MV4-11; test: Induction of apoptosis in human MV4-11 cells harboring FLT3-ITD mutant assessed viable cells at 0.03 uM after 48 hrs by AnnexinV-FITC/Propidium iodide staining based flow cytometric analysis (reference value: 86.15 %); format: functional
[4] = test system: MOLM-13; test: Antitumor activity against human MOLM-13 cells harboring FLT-3 ITD mutant xenografted in BALB/c nude mouse assessed as decrease in metastatic incidence at 150 mg/kg, po bid administered daily for 7 days; format: functional; conditions: time 7 day
[5] = test system: MV4-11; test: Antitumor activity against human MV4-11 cells harboring FLT-3 ITD mutant xenografted in BALB/c nude mouse assessed as tumor growth inhibition at 100 mg/kg, po administered daily for 21 days relative to control; format: functional; conditions: MV4-11, 504 h, time 21 day, read-out: TGI
How it was run: (§2)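 Female BALB/c nude mice implanted s.c. in right flank with 1 × 10^7 MV4-11 cells in serum-free medium mixed 1:1 with Matrigel. Randomised on day 11 at mean 146–150 mm3 (n=10/group); oral hydrochloride salt once daily for 21 days in 0.5% methylcellulose/0.1% Tween-80. Doses are free-base equivalents; caliper twice weekly; ANOVA with Dunnett's test.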

[6] = test system: MV4-11; test: Induction of apoptosis in human MV4-11 cells harboring FLT3-ITD mutant assessed late apoptotic cells at 0.03 uM after 72 hrs by AnnexinV-FITC/Propidium iodide staining based flow cytometric analysis (reference value: 1.48 %); format: functional
[7] = test system: RS4-11; test: Induction of cell cycle arrest in human RS4-11 cells assessed increase in cell accumulation at G1 phase after 24 hrs by Propidium iodide staining based flow cytometric analysis; format: functional; how it was run: as §1
[8] = Antiproliferative activity against human derived Acute myeloid leukemic cells assessed as reduction in cell viability incubated for 48 hr by CellTiter-Glo assay; format: functional, cell-based; conditions: Leukemia cell
[9] = test system: MV4-11; test: Induction of apoptosis in human MV4-11 cells harboring FLT3-ITD mutant assessed necrotic cells at 0.03 uM after 48 hrs by AnnexinV-FITC/Propidium iodide staining based flow cytometric analysis (reference value: 0.45 %); format: functional
[10] = test system: MV4-11; test: Induction of apoptosis in human MV4-11 cells harboring FLT3-ITD mutant assessed late apoptotic cells at […] after 48 hrs by AnnexinV-FITC/Propidium iodide staining based flow cytometric analysis (reference value: 1.56 %); format: functional; conditions: dose 0.15 µM
[11] = test system: MOLM-13; test: Antitumor activity against human MOLM-13 cells harboring FLT-3 ITD mutant xenografted in BALB/c nude mouse assessed as decrease in phosphorylated STAT3 at Y704 residue at 150 mg/kg, po measured after 3 hrs by Western blot analysis; format: functional, organism-based
How it was run: (§3)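 Mice bearing s.c. MOLM-13 xenografts given a single oral dose of 150 mg/kg. Tumours harvested at 3 h; lysates immunoblotted for phospho-FLT3, -STAT3, -STAT5, -Akt and total actin.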

[12] = Antiproliferative activity against relapsed human derived Acute myeloid leukemic cells assessed as reduction in cell viability incubated for 48 hr by CellTiter-Glo assay; format: functional, cell-based; conditions: Leukemia cell
How it was run: (§4)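 Primary AML peripheral blood or bone marrow mononuclear cells thawed and expanded ex vivo; blasts counted between day 10 and 13, characterised by CD123 FACS and FLT3 genotyping. Blasts treated 48 h; proliferation IC50 read by CellTiter-Glo.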

[13] = Antiproliferative activity against human derived M4 Fab type Acute myeloid leukemic cells assessed as reduction in cell viability incubated for 48 hr by CellTiter-Glo assay; format: functional, cell-based; conditions: Leukemia cell; how it was run: as §4
[14] = test system: MV4-11; test: Antitumor activity against human MV4-11 cells harboring FLT-3 ITD mutant xenografted in BALB/c nude mouse assessed as tumor growth inhibition at 25 mg/kg, po administered daily for 21 days relative to control; format: functional; conditions: MV4-11, 504 h, time 21 day, read-out: TGI; how it was run: as §2
[15] = test system: MOLM-13; test: Antitumor activity against human MOLM-13 cells harboring FLT-3 ITD mutant xenografted in BALB/c nude mouse assessed as decrease in phosphorylated FLT3 at Y591 residue at 150 mg/kg, po measured after 3 hrs by Western blot analysis; format: functional, organism-based; how it was run: as §3
[16] = Antiproliferative activity against relapsed human derived M5b Fab type Acute myeloid leukemic cells assessed as reduction in cell viability incubated for 48 hr by CellTiter-Glo assay; format: functional, cell-based; conditions: Leukemia cell; how it was run: as §4
[17] = test system: MV4-11; test: Induction of apoptosis in human MV4-11 cells harboring FLT3-ITD mutant assessed viable cells at […] after 72 hrs by AnnexinV-FITC/Propidium iodide staining based flow cytometric analysis (reference value: 90.5 %); format: functional; conditions: dose 0.15 µM
[18] = test system: Leukemia cell; test: (§5) Induction of apoptosis in human derived Acute myeloid leukemic cells assessed increase in cleaved caspase-3/7 after 16 hrs by Caspase-Glo 3/7 assay; format: functional, cell-based
How it was run: (§6)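 Expanded primary AML blasts at 300 000 cells/ml treated 16 h; caspase-3/7 activity read by Caspase-Glo 3/7 luminescence and EC50 for apoptosis induction determined.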

[19] = as §5; format: functional, cell-based; conditions: Leukemia cell; how it was run: as §6
[20] = test system: MV4-11; test: Induction of apoptosis in human MV4-11 cells harboring FLT3-ITD mutant assessed early apoptotic cells at […] after 48 hrs by AnnexinV-FITC/Propidium iodide staining based flow cytometric analysis (reference value: 11.84 %); format: functional; conditions: dose 0.15 µM
[21] = test system: MV4-11; test: Induction of apoptosis in human MV4-11 cells harboring FLT3-ITD mutant assessed late apoptotic cells at […] after 72 hrs by AnnexinV-FITC/Propidium iodide staining based flow cytometric analysis (reference value: 1.48 %); format: functional; conditions: dose 0.15 µM
[22] = test system: MV4-11; test: Antitumor activity against human MV4-11 cells harboring FLT-3 ITD mutant xenografted in BALB/c nude mouse assessed as decrease in phosphorylated STAT5 at Y694 residue at 150 mg/kg, po measured after 2 to 4 hrs by Western blot analysis; format: functional, organism-based; conditions: time 2-4 hrs
How it was run: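 Mice bearing s.c. MV4-11 xenografts given a single oral dose of 150 mg/kg in methylcellulose/Tween vehicle. Tumours harvested at 2 and 4 h; lysates immunoblotted for phospho-STAT5 with actin as loading control.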

EC50 [19]: 268 nM
Compound: C1=N/C2=N/c3ccc(OCCN4CCCC4)c(c3)COC/C=C/COCc3cccc(c3)C(=C1)N2 [PACRITINIB]
Activity [1]: Dose-Dependent Effect | Activity [2]: 5.58% | Activity [3]: 68.98% | Activity [4]: 0.33 | inhibition in vivo at 100 mg/kg [5]: 121% | Activity [6]: 3.74% | Activity [7]: Dose-Dependent Effect | IC50 [8]: 460 nM | Activity [9]: 0.94% | Activity [10]: 20.83% | Activity [11]: Active | IC50 [12]: 1330 nM | IC50 [13]: 840 nM | inhibition in vivo at 25 mg/kg [14]: 38% | Activity [15]: Active | IC50 [16]: 460 nM | Activity [17]: 20.38% | Activity [18]: Dose-Dependent Effect | Activity [20]: 39.9% | Activity [21]: 15.1% | Activity [22]: Active
